Measured values pooled from the literature.
Each line is one published result; the experiments were not run side by side.
Sample: plasma

With `COc1ccc2c(c1)CN(C(=O)CCN1CCC(Cc3ccccc3)CC1)CC[S@@+]2[O-]` the Cmax was 1310 ng/mL (male human; intravenous; 0.6 mg/kg; healthy volunteers).
`COc1ccc(-c2c(Nc3ccccn3)[nH]c3c(C4=CCCCC4)c(-c4ccccc4)nn3c2=O)cc1` gave a Cmax of 5720 ng/mL (human; oral; 200 mg once daily; multiple doses, patients).
The Cmax of `CC(=O)N(C)[C@H]1CCN(C(=O)c2cnc3c(c2)C[C@](C)(c2ccc(F)cc2)N3)C1` is reported as 333 nM (male human; oral; 15 mg; multiple doses, once daily, steady state).
With `CC(C)n1c(C2CCNCC2)nc2c([N+](=O)[O-])c(Br)c(Br)cc21` the Cmax was 33.6 ng/mL (human; oral; 50 mg; patients).
For `Cc1cc(-c2nccc3c2ccn3CC(=O)Nc2ccc(-c3cnccn3)cn2)ccn1`, the Cmax was 188 nM (human; oral; 20 mg; single dose).
`O=C(COc1ccc(Cl)cc1)NC12CC(c3nnc([C@H]4C[C@@H](OC(F)(F)F)C4)o3)(C1)C2` gave a Cmax of 9280 nM (human; oral; 145 mg; multiple doses, once daily, steady state, healthy volunteers).
`COc1ccc(F)cc1C(=O)NCc1ccc(-c2nn([C@@H](C)C(F)(F)F)c(N)c2C(N)=O)cc1` has a Cmax of 4490 ng/mL (male human; oral; 200 mg; single dose).
The Cmax of `OC[C@H]1O[C@@H](c2cc(Cc3ccc(C4CC4)cc3)c(Cl)c3c2CCO3)[C@H](O)[C@@H](O)[C@@H]1O` is reported as 4.5 ng/mL (human; oral; 0.3 mg; single dose, fasted).
The Cmax of `C=CC(=O)NC1CCN(c2ncc3ncnc(Nc4ccc(Oc5ccc6c(c5)ncn6C)c(C)c4)c3n2)CC1` is reported as 1160 nM (male human; oral; 60 mg; single dose, healthy volunteers).
